This assay addresses T1, Angiotensin-converting enzyme (Oryctolagus cuniculus, UniProt P12822).
T1 sequence (P12822 whole entry): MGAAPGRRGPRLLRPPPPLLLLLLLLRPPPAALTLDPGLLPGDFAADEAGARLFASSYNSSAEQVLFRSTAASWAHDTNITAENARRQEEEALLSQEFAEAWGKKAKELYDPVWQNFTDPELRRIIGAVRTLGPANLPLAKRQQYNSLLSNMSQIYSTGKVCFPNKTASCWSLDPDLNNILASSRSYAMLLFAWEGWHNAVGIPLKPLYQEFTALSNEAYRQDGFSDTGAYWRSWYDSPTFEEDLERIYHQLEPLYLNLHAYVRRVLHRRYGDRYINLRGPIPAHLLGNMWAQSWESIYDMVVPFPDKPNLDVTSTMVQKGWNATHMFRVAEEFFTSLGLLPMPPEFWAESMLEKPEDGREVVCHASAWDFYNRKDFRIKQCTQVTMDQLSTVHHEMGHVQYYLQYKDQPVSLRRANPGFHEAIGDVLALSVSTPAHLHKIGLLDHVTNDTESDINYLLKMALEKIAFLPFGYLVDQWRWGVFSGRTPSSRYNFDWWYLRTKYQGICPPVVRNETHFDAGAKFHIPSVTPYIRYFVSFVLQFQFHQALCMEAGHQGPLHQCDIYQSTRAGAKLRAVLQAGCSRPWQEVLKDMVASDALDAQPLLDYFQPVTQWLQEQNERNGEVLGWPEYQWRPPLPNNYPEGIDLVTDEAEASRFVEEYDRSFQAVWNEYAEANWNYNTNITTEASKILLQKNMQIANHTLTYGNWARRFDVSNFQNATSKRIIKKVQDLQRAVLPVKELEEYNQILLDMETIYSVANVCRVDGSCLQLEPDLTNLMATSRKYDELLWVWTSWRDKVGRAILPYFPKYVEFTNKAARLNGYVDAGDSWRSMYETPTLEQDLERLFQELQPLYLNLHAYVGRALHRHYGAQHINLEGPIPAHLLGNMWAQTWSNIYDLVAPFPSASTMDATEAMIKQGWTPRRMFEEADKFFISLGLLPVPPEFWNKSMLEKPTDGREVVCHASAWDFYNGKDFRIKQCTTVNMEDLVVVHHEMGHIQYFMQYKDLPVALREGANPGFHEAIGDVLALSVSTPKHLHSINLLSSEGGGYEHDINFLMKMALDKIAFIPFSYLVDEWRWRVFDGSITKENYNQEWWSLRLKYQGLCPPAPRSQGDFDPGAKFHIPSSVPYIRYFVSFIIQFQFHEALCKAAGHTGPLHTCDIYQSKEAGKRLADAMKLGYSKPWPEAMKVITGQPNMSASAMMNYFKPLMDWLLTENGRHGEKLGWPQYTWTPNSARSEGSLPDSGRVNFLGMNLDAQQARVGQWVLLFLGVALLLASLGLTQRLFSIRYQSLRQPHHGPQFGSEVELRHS
Kind of assay: In vitro inhibition of Angiotensin I converting enzyme with relative to captopril(=1). Put shortly:
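Crude ACE from rabbit lung acetone powder extracted in 50 mM potassium phosphate pH 8.3, spun 40000g. Final assay: 100 mM phosphate pH 8.3, 300 mM NaCl, 5 mM hippuryl-His-Leu; enzyme added last, 30 min at 37 °C, stopped with HCl. Hippuric acid extracted into EtOAc, dried, redissolved in water, read by absorbance.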

Usually IC50 stands for the concentration that gives 50% inhibition. In turn, `O=C(O)[C@@H]1CCCN1C(=O)CCS` registered an IC50 of 200 nM.
